According to ChEMBL document CHEMBL3603780, “Discovery of thieno[3,2-c]pyridin-4-amines as novel Bruton's tyrosine kinase (BTK) inhibitors” (Bioorg Med Chem, 2015):
Each block holds one compound with its values, some of them ahead of it.

Tests used:
[1] = target: Tyrosine-protein kinase BTK (Homo sapiens, UniProt Q06187); assay: Inhibition of human recombinant BTK incubated for 5 mins by HTRF kinase assay
[2] = target: T1, Tyrosine-protein kinase JAK3 (Homo sapiens, UniProt P52333); assay: Inhibition of JAK3 (unknown origin) using poly (Glu-Tyr, 4:1) substrate incubated for 60 mins by ELISA method
T1 sequence (P52333 whole entry): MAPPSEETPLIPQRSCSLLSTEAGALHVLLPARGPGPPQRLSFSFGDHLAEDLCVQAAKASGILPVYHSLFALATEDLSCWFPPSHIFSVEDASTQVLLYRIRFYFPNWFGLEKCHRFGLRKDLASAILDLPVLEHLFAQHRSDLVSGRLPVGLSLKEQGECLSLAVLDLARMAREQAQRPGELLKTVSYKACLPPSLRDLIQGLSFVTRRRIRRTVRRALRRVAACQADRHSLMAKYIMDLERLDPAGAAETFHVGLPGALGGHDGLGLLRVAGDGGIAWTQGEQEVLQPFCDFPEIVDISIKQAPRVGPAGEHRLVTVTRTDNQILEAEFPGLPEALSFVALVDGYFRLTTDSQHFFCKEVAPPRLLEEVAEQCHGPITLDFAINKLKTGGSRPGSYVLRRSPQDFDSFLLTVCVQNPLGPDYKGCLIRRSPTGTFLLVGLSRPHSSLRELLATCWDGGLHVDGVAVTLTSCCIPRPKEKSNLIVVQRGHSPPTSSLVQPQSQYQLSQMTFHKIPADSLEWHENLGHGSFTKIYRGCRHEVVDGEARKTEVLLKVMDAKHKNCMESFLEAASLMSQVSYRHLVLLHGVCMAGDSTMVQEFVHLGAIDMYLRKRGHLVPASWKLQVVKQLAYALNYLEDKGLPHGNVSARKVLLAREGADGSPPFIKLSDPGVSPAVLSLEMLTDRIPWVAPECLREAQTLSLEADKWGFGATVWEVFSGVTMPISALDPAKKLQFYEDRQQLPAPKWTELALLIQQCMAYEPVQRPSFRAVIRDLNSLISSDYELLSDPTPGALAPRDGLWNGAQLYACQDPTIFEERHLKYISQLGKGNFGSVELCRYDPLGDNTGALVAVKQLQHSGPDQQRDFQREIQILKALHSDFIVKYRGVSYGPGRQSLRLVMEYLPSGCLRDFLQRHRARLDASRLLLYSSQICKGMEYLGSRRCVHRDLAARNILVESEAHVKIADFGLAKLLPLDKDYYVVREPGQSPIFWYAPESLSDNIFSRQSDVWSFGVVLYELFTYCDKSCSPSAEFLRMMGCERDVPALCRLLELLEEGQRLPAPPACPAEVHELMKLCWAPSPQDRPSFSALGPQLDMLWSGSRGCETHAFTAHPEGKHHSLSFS
In short: (§1)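 ELISA on wells precoated overnight at 37 °C with 0.2 mg/mL poly(Glu-Tyr, 4:1). Kinase and 0.01 mmol/L ATP in reaction medium, plus inhibitor at various concentrations in 1% DMSO, were reacted for 60 min at 37 °C. Anti-phosphotyrosine antibody and HRP anti-mouse IgG followed, with TMB read-out stopped by 2 M H2SO4 and OD at 450 nm. IC50 came from regression of concentration/inhibition data.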

[3] = target: Vascular endothelial growth factor receptor 2 (Homo sapiens, UniProt P35968); assay: Inhibition of KDR (unknown origin) using poly (Glu-Tyr, 4:1) substrate incubated for 60 mins by ELISA method; in short: as §1
Sequence of Vascular endothelial growth factor receptor 2 (P35968 whole entry): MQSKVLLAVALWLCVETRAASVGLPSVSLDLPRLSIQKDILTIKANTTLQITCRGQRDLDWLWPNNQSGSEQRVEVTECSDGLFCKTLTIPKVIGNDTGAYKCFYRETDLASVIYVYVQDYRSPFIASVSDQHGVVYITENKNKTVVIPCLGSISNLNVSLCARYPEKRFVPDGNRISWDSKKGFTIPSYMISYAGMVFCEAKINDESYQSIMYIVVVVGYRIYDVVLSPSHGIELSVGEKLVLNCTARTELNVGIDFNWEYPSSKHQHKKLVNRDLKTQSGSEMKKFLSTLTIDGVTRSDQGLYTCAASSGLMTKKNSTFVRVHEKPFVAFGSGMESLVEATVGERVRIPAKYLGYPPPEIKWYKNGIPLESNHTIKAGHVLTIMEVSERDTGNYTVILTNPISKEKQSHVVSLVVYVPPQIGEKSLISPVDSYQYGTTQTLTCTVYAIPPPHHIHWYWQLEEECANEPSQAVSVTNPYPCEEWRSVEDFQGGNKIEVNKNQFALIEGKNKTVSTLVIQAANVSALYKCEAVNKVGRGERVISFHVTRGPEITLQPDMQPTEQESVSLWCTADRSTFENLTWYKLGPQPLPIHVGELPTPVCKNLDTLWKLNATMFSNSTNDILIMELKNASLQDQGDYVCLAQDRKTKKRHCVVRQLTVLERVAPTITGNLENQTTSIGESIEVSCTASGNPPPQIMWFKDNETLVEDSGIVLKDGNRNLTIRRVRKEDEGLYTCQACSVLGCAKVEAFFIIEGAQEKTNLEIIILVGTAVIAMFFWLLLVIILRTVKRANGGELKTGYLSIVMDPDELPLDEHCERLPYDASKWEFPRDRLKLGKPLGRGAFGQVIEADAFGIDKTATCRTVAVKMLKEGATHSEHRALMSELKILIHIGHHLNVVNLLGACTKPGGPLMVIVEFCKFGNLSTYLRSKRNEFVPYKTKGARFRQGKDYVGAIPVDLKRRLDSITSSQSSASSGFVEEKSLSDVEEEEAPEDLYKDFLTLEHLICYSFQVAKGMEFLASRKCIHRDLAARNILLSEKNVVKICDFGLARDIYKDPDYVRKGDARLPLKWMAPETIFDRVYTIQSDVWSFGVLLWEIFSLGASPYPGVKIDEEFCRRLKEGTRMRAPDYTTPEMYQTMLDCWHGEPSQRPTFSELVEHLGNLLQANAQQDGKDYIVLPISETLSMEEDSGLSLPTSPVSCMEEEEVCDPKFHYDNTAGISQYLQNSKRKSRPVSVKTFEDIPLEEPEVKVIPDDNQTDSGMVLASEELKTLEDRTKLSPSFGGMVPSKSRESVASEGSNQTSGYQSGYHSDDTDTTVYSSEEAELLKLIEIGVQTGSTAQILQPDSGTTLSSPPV

[4] = target: Hepatocyte growth factor receptor (Homo sapiens, UniProt P08581); assay: Inhibition of c-MET (unknown origin) using poly (Glu-Tyr, 4:1) substrate incubated for 60 mins by ELISA method; in short: as §1
Sequence of Hepatocyte growth factor receptor (P08581 whole entry): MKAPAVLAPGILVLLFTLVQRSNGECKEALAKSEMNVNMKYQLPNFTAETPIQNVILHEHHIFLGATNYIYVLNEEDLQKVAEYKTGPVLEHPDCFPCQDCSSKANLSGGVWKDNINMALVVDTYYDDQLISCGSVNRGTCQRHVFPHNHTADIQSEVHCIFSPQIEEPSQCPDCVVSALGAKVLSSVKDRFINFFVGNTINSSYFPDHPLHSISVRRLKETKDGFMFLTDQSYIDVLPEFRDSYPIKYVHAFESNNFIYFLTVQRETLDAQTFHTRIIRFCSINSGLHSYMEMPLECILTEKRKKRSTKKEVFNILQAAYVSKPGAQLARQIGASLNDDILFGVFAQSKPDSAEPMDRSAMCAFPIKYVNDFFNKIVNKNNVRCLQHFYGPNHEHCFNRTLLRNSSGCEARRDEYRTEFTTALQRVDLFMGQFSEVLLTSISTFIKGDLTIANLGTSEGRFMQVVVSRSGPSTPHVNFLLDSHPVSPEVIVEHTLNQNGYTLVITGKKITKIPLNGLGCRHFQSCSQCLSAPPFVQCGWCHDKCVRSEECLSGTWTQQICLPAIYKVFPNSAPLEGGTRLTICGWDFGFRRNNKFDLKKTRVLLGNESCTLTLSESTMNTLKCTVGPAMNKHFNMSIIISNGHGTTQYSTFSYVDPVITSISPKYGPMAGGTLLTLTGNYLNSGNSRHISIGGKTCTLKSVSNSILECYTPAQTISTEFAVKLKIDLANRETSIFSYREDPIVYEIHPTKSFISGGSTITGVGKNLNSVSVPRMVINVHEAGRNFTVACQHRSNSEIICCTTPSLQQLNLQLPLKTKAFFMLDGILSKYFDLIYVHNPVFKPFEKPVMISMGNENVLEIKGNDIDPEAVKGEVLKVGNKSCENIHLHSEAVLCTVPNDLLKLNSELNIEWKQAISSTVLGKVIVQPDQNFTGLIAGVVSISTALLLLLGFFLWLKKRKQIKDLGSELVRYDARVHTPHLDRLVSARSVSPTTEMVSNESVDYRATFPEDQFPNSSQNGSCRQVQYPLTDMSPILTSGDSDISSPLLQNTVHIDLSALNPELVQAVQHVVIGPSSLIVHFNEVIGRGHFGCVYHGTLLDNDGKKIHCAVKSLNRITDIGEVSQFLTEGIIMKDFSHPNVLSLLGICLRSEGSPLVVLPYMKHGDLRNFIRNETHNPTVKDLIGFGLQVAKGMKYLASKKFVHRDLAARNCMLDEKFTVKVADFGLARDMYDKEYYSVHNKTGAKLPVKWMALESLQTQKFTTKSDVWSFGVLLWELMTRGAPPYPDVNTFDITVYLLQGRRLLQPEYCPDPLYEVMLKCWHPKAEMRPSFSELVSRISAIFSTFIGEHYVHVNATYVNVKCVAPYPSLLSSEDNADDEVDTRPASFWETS

[5] = target: Tyrosine-protein kinase JAK2 (Homo sapiens, UniProt O60674); assay: Inhibition of JAK2 (unknown origin) using poly (Glu-Tyr, 4:1) substrate incubated for 60 mins by ELISA method; in short: as §1
Sequence of Tyrosine-protein kinase JAK2 (O60674 whole entry): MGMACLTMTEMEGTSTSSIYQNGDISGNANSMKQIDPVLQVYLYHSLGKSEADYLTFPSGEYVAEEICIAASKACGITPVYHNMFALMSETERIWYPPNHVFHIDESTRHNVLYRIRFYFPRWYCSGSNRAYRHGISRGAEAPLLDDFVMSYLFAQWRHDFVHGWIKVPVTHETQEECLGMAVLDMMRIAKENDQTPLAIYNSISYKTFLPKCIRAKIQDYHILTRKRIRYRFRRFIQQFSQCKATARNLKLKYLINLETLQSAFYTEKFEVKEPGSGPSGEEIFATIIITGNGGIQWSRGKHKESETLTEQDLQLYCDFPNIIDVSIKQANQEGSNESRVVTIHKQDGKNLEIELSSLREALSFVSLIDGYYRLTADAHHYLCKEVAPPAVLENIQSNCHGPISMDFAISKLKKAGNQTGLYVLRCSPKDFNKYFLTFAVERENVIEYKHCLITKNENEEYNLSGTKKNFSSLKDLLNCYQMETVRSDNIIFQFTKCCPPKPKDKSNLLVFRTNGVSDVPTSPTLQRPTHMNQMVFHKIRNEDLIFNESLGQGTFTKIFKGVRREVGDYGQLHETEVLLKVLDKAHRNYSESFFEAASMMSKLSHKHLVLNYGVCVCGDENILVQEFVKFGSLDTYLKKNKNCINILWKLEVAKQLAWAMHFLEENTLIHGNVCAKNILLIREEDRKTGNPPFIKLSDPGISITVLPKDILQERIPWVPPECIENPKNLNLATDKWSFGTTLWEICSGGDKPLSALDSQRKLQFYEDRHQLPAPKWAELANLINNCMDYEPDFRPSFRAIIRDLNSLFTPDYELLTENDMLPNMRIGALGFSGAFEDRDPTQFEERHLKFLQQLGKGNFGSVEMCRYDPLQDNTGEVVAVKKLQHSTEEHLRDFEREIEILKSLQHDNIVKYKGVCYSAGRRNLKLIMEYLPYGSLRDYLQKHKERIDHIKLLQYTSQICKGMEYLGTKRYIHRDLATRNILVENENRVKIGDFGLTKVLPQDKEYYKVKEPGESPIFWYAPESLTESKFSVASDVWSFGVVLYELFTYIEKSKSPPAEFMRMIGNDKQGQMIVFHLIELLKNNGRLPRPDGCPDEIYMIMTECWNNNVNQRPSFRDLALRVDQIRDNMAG

[6] = Cmax in Sprague-Dawley rat at 2.5 mg/kg, iv by LC-MS/MS method; assay type: ADME, organism-based; design: dose 2.5 mg/kg, route intravenous; conditions: in vivo
In short: (§2)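 Male SD rats, 3 per route (180-240 g), dosed 2.5 mg/kg iv or 10 mg/kg po at 5 mL/kg. Blood was sampled from 2 min to 24 h, centrifuged at 4000 rpm for 5 min at 4 °C and protein-precipitated. Plasma was quantified by LC/MS/MS in SRM mode with an internal standard. PK parameters came from noncompartmental analysis.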

[7] = AUC (0 to t) in Sprague-Dawley rat at 2.5 mg/kg, iv by LC-MS/MS method; assay type: ADME, organism-based; conditions: in vivo; in short: as §2
[8] = Apparent volume of distribution in Sprague-Dawley rat at 2.5 mg/kg, iv by LC-MS/MS method; assay type: ADME, organism-based; conditions: in vivo, read-out: Vz; in short: as §2
[9] = Clearance in Sprague-Dawley rat at 2.5 mg/kg, iv by LC-MS/MS method; assay type: ADME, organism-based; conditions: in vivo; in short: as §2
[10] = Mean residence time in Sprague-Dawley rat at 2.5 mg/kg, iv by LC-MS/MS method; assay type: ADME, organism-based; conditions: in vivo; in short: as §2
[11] = Half life in Sprague-Dawley rat at 2.5 mg/kg, iv by LC-MS/MS method; assay type: ADME, organism-based; conditions: in vivo; in short: as §2
[12] = Tmax in Sprague-Dawley rat at 2.5 mg/kg, iv by LC-MS/MS method; assay type: ADME, organism-based; conditions: in vivo; in short: as §2
[13] = Cmax in Sprague-Dawley rat at 10 mg/kg, po by LC-MS/MS method; assay type: ADME, organism-based; design: dose 10 mg/kg, route oral; conditions: in vivo; in short: as §2
[14] = AUC (0 to t) in Sprague-Dawley rat at 10 mg/kg, po by LC-MS/MS method; assay type: ADME, organism-based; conditions: in vivo; in short: as §2
[15] = tested on: Rattus norvegicus; assay: Apparent volume of distribution in Sprague-Dawley rat at 10 mg/kg, po by LC-MS/MS method; assay type: ADME, organism-based; conditions: in vivo; in short: as §2
[16] = Clearance in Sprague-Dawley rat at 10 mg/kg, po by LC-MS/MS method; assay type: ADME, organism-based; conditions: in vivo; in short: as §2
[17] = Mean residence time in Sprague-Dawley rat at 10 mg/kg, po by LC-MS/MS method; assay type: ADME, organism-based; conditions: in vivo; in short: as §2
[18] = Half life in Sprague-Dawley rat at 10 mg/kg, po by LC-MS/MS method; assay type: ADME, organism-based; conditions: in vivo; in short: as §2
[19] = Tmax in Sprague-Dawley rat at 10 mg/kg, po by LC-MS/MS method; assay type: ADME, organism-based; conditions: in vivo; in short: as §2
[20] = Oral bioavailability in Sprague-Dawley rat at 10 mg/kg by LC-MS/MS method; assay type: ADME, organism-based; conditions: in vivo; in short: as §2

Sequence of Tyrosine-protein kinase BTK (Q06187 whole entry): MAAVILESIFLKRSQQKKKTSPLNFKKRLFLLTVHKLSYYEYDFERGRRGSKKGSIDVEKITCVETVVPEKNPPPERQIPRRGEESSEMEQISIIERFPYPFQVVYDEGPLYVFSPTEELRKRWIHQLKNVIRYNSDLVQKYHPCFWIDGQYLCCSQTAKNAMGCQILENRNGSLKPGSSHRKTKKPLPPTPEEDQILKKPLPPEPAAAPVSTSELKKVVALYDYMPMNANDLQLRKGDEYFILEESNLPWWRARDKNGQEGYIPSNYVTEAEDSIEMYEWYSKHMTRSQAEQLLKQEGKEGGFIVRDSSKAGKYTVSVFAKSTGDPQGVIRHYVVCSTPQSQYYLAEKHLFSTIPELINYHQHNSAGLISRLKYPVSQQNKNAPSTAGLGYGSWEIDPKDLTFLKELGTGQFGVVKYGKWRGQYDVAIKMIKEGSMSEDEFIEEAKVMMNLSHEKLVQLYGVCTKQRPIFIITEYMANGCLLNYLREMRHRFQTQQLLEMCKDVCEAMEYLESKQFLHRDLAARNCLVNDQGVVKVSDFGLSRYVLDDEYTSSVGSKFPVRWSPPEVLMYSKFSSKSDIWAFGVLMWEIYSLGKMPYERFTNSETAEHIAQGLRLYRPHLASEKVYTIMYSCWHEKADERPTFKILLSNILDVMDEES

Structure (SMILES): CCCCc1cnc(N)c2c(-c3ccc(Oc4ccccc4)cc3)csc12
IC50 [1]: > 10000 nM

Structure (SMILES): CNC(=O)Cn1cc(-c2cnc(N)c3c(-c4ccc(C(=O)Nc5ccccc5)cc4)csc23)cn1
IC50 [1]: 137 nM

Structure (SMILES): COc1ccc2cc(-c3cnc(N)c4c(-c5ccc(Oc6ccccc6)cc5)csc34)ccc2c1
IC50 [1]: > 10000 nM

Structure (SMILES): CNC(=O)Cn1cc(-c2cnc(N)c3c(-c4ccc(NC(=O)c5cccc(Cl)c5)cc4)csc23)cn1
IC50 [1]: 409 nM

Structure (SMILES): CNC(=O)Cn1cc(-c2cnc(N)c3c(-c4cccc(C(=O)Nc5ccccc5)c4)csc23)cn1
IC50 [1]: 291 nM

Structure (SMILES): Nc1ncc(-c2cnn(Cc3ccccc3)c2)c2scc(-c3ccc(Oc4ccccc4)cc3)c12
IC50 [1]: 699 nM

Structure (SMILES): CN(C)S(=O)(=O)n1cc(-c2cnc(N)c3c(-c4ccc(Oc5ccccc5)cc4)csc23)cn1
IC50 [1]: 528 nM

Structure (SMILES): Cn1cc(-c2cnc(N)c3c(-c4ccc(NC(=O)c5cccc(Cl)c5)cc4)csc23)cn1
IC50 [1]: 421 nM

Structure (SMILES): Nc1ncc(-c2ccc(Oc3ccccc3)cc2)c2scc(-c3ccc(Oc4ccccc4)cc3)c12
IC50 [1]: > 10000 nM

Structure (SMILES): Nc1ncc(-c2ccc(N3CCOCC3)cc2)c2scc(-c3ccc(Oc4ccccc4)cc3)c12
IC50 [1]: 2300 nM

Structure (SMILES): COCCCn1cc(-c2cnc(N)c3c(-c4ccc(Oc5ccccc5)cc4)csc23)cn1
IC50 [1]: 280 nM

Other lines, results leading:

IC50 [1]: 176 nM
Structure (SMILES): CCn1cc(-c2cnc(N)c3c(-c4ccc(Oc5ccccc5)cc4)csc23)cn1

IC50 [1]: 1950 nM
Structure (SMILES): Nc1ncc(-c2ccncc2)c2scc(-c3ccc(Oc4ccccc4)cc3)c12

IC50 [1]: 454 nM
Structure (SMILES): CC(=O)n1cc(-c2cnc(N)c3c(-c4ccc(Oc5ccccc5)cc4)csc23)cn1

IC50 [1]: 387 nM
Structure (SMILES): CCCCn1cc(-c2cnc(N)c3c(-c4ccc(Oc5ccccc5)cc4)csc23)cn1

IC50 [1]: 1050 nM
Structure (SMILES): Nc1ncc(-c2cn[nH]c2)c2scc(-c3ccc(Oc4ccccc4)cc3)c12

IC50 [1]: 12.8 nM
IC50 [2]: > 10000 nM
IC50 [3]: 284 nM
IC50 [4]: > 10000 nM
IC50 [5]: > 10000 nM
Cmax [6]: 2550 ng/mL
AUC(0-t) [7]: 1460 ng·h/mL
Vd [8]: 0.9 L/kg
clearance [9]: 28.6 mL/min/kg
MRT [10]: 25.8 min
half-life [11]: 21.6 min
Tmax [12]: 6.6 min
Cmax [13]: 856 ng/mL
AUC(0-t) [14]: 1370 ng·h/mL
Vz [15]: 13.3206 L/kg
CL/F [16]: 145 mL/min/kg
MRT [17]: 88.8 min
half-life [18]: 60.6 min
Tmax [19]: 40.2 min
bioavailability [20]: 23.4%
Structure (SMILES): CNC(=O)Cn1cc(-c2cnc(N)c3c(-c4ccc(Oc5ccccc5)cc4)csc23)cn1

IC50 [1]: > 10000 nM
Structure (SMILES): Nc1ncc(-c2ccccc2)c2scc(-c3ccc(Oc4ccccc4)cc3)c12

IC50 [1]: > 10000 nM
Structure (SMILES): Nc1ncc(C2CC2)c2scc(-c3ccc(Oc4ccccc4)cc3)c12

IC50 [1]: 107 nM
IC50 [2]: > 10000 nM
IC50 [3]: 343 nM
IC50 [4]: > 10000 nM
IC50 [5]: > 10000 nM
Structure (SMILES): Cn1cc(-c2cnc(N)c3c(-c4ccc(Oc5ccccc5)cc4)csc23)cn1

IC50 [1]: 767 nM
Structure (SMILES): Nc1ncc(-c2ccco2)c2scc(-c3ccc(Oc4ccccc4)cc3)c12
